Experimental data taken from ChEMBL document CHEMBL4665666, “Discovery and characterization of trypanocidal cysteine protease inhibitors from the 'malaria box'” (Eur J Med Chem, 2019).

Tests used:
cathepsin S [1] = target: T1, cathepsin S (Homo sapiens, UniProt P25774); assay: Inhibition of recombinant human cathepsin S expressed in Escherichia coli at 1 uM using Z-VVR-AMC as substrate preincubated for 10 mins followed by substrate addition and measured after 15 mins by microplate reader based assay relative to control; conditions: probe Z-VVR-AMC, in the assay text read “preincubated for 5 mins” for “preincubated for 10 mins”, time 20 min
Summary of the method: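 Run with or without 5 min compound–enzyme pre-incubation. AMC fluorescence at 380/460 nm over 15 min. Inhibition relative to DMSO (2% final); E64 1 µM as positive control. Two independent experiments, each in triplicate.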

cathepsin B [2] = target: T2, cathepsin B (Rattus norvegicus, UniProt P00787); assay: Inhibition of rat cathepsin B at 1 uM using Z-FR-AMC as substrate measured after 15 mins without preincubation by microplate reader based assay relative to control; conditions: probe Z-FR-AMC
cathepsin B [3] = target: T2, cathepsin B; assay: Inhibition of rat cathepsin B at 1 uM using Z-FR-AMC as substrate preincubated for 5 mins followed by substrate addition and measured after 15 mins by microplate reader based assay relative to control; conditions: probe Z-FR-AMC
cathepsin S [4] = target: T1, cathepsin S; assay: Inhibition of recombinant human cathepsin S expressed in Escherichia coli at 1 uM using Z-VVR-AMC as substrate and measured after 15 mins without preincubation by microplate reader based assay relative to control; conditions: probe Z-VVR-AMC
[5] = target: Rhodesain (Trypanosoma brucei rhodesiense) (UniProt Q95PM0); assay: Inhibition of recombinant Trypanosoma brucei rhodesain expressed in Pichia pastoris at 0.5 uM using Z-FR-AMC as substrate and measured at 12 sec interval for 5 mins without preincubation by fluorimetric analysis relative to control
Summary of the method: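 Recombinant rhodesain or cruzain (1 nM) in 0.1 M sodium acetate pH 5.5, 0.01% Triton X-100, 1 mM β-mercaptoethanol. Compound at a single concentration, either without or after 10 min enzyme pre-incubation. Z-FR-AMC 2.5 µM, read at 340/440 nm every 12 s for 5 min. Inhibition is relative to DMSO, with E-64 as positive control. Done in duplicate (primary screen) or triplicate.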

T2 sequence (P00787 whole entry): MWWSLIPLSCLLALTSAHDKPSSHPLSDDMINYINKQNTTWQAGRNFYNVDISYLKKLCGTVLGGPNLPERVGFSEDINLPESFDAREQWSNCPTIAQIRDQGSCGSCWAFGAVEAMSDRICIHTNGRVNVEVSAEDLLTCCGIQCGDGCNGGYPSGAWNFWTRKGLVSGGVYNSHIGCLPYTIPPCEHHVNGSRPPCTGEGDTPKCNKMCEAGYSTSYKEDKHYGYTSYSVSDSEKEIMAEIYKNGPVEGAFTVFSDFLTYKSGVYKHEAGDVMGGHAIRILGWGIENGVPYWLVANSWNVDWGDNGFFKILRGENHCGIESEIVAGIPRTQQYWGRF
T1 sequence (P25774 whole entry): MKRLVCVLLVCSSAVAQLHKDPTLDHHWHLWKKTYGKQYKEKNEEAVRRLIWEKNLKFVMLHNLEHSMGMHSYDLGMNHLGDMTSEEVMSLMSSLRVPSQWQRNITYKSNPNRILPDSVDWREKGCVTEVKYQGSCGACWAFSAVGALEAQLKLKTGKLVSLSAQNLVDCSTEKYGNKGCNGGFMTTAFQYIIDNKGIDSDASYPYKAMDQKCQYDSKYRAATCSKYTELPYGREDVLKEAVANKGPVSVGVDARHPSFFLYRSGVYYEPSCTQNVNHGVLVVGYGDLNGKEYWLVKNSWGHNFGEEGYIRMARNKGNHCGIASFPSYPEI
Chain of Rhodesain (Trypanosoma brucei rhodesiense) (Q95PM0 1-450): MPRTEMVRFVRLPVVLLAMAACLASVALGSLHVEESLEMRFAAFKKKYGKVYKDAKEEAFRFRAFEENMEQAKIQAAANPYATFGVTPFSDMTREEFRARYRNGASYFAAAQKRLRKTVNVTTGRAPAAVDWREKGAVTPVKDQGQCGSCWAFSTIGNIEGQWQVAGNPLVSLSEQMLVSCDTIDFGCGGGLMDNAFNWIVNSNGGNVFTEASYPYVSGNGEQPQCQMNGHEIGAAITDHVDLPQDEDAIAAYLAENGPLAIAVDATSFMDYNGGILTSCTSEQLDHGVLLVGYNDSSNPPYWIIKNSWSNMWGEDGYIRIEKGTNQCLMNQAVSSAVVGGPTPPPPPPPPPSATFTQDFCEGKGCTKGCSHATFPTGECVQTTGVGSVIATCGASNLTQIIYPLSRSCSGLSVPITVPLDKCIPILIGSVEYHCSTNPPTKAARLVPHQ

CC(C)C[C@H](NC(=O)[C@H]1O[C@@H]1C(=O)O)C(=O)NCCCCN=C(N)N [E-64]
inhibition at 0.25 h, 1 µM (cathepsin S [1]): 99.9%
inhibition at 0.25 h, 1 µM (cathepsin B [2]): 99.1%
inhibition at 0.25 h, 1 µM (cathepsin B [3]): 100%
inhibition at 0.25 h, 1 µM (cathepsin S [4]): 99.9%
inhibition [5]: 36%
